Results reported in ChEMBL document CHEMBL1130393, “Antitumor agents. 178. Synthesis and biological evaluation of substituted 2-aryl-1,8-naphthyridin-4(1H)-ones as antitumor agents that inhibit tubulin polymerization” (J Med Chem, 1997).

Tests used:
CAKI-1 [1] = test: In vitro antitumor activity against CAKI-1 tumor cell lines; assay type: functional; details: Homo sapiens
Tubulin = Tubulin (Bos taurus, UniProt Q6B856+Q862L2+Q862F3); test: Inhibition of tubulin polymerization; assay type: functional
[2] = tested on: Panel ovarian (Carcinoma cell lines); test: log molar concentration required to cause total growth inhibition of ovarian tumor cell lines; assay type: functional; details: Homo sapiens, read-out: Log TGI (converted)
In short: (§1)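 TGI from the NCI 60 human tumor cell line in vitro screen: log of the molar drug concentration causing total growth inhibition, reported for the named cell panel.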

NCI-H460 [3] = test: In vitro antitumor activity against NCI-H460 tumor cell lines; assay type: functional; details: Homo sapiens
Melanoma tumor cell line [4] = test: log molar concentration required to cause total growth inhibition of melanomic tumor cell lines; assay type: functional; details: Homo sapiens, read-out: Log TGI (converted); in short: as §1
HCT-116 [5] = test: In vitro antitumor activity against HCT116 tumor cell lines; assay type: functional; details: Homo sapiens
SF-295 [6] = test: In vitro antitumor activity against SF-295 tumor cell lines; assay type: functional; details: Homo sapiens
[7] = tested on: Panel renal (Carcinoma cell lines); test: log molar concentration required to cause total growth inhibition of renal tumor cell lines; assay type: functional; details: Homo sapiens, read-out: Log TGI (converted); in short: as §1
SK-MEL-5 [8] = test: In vitro antitumor activity against SK-MEL-5 tumor cell lines; assay type: functional; details: Homo sapiens
[9] = tested on: Panel breast (Carcinoma cell lines); test: log molar concentration required to cause total growth inhibition of breast tumor cell lines; assay type: functional; details: Homo sapiens, read-out: Log TGI (converted); in short: as §1
NSCLC = test: log molar concentration required to cause total growth inhibition of non-small cell lung tumor cell lines; assay type: functional; details: Homo sapiens, read-out: Log TGI (converted); in short: as §1
Leukemic tumor cell line = test: (§2) log molar concentration required to cause total growth inhibition of leukemic tumor cell lines; assay type: functional; details: Homo sapiens, read-out: Log TGI (converted); in short: as §1
PC-3 [10] = test: In vitro antitumor activity against PC-3 tumor cell lines; assay type: functional; details: Homo sapiens
U-251 [11] = test: In vitro antitumor activity against U-251 tumor cell lines; assay type: functional; details: Homo sapiens
OVCAR-3 [12] = test: In vitro antitumor activity against OVCAR-3 tumor cell lines; assay type: functional; details: Homo sapiens
HL-60 [13] = test: In vitro antitumor activity against HL-60(TB) tumor cell lines; assay type: functional; details: Homo sapiens
Tubulin (Bos taurus) = Tubulin (Bos taurus) (UniProt Q6B856+Q862L2+Q862F3); test: Inhibition of radiolabeled colchicine binding to tubulin; assay type: protein assay; set-up: concentration or dose not given beside the values; details: concentration not given here
In short: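 Measured by DEAE-cellulose filter binding. The 0.1 mL mixture held bovine brain tubulin 1.0 µM, 1.0 M monosodium glutamate (pH 6.6), 1 mM MgCl2, 0.1 mM GTP, 5.0 µM [3H]colchicine, 5% DMSO and inhibitor at 5.0 µM. It was incubated 20 min at 37 °C, filtered through two DEAE-cellulose papers, washed with water and counted by liquid scintillation.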

[14] = tested on: Panel CNS (Carcinoma cell lines); test: log molar concentration required to cause total growth inhibition of CNS cancer tumor cell lines; assay type: functional; details: Homo sapiens, read-out: Log TGI (converted); in short: as §1
[15] = tested on: Panel colon (Carcinoma cell lines); test: log molar concentration required to cause total growth inhibition of colon tumor cell lines; assay type: functional; details: Homo sapiens, read-out: Log TGI (converted); in short: as §1
Tumor Cell line [16] = test: log molar concentration required to cause total growth inhibition of NCI 's human tumor cell lines; assay type: functional; details: read-out: Log TGI (converted)
In short: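 NCI 60 human tumor cell line in vitro screen. TGI is the log molar concentration giving total growth inhibition, calculated from all cell lines tested.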

MDA-MB-435 [17] = test: In vitro antitumor activity against MDA-MB-435 NCI 's human tumor cell lines; assay type: functional
Tumor Cell line [18] = test: In vitro antitumor activity against NCI 's human tumor cell lines; assay type: functional; details: read-out: Average log GI50 (converted)
In short: (§3)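 NCI in vitro screen of 60 human tumor cell lines. […] The value is calculated from all cell lines tested.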

MDA-N [19] = test: In vitro antitumor activity against MDA-N tumor cell lines; assay type: functional; details: Homo sapiens
[20] = tested on: Panel prostate (Carcinoma cell lines); test: log molar concentration required to cause total growth inhibition of prostate tumor cell lines; assay type: functional; details: Homo sapiens, read-out: Log TGI (converted); in short: as §1
SK-MEL-5 [21] = test: in vitro antitumor activity against SK-MEL-5 tumor cell lines; assay type: functional; details: Homo sapiens
HCT-116 [22] = test: in vitro antitumor activity against HCT116 tumor cell lines; assay type: functional; details: Homo sapiens
MDA-N [23] = test: in vitro antitumor activity against MDA-N tumor cell lines; assay type: functional; details: Homo sapiens
HL-60 [24] = test: in vitro antitumor activity against HL-60(TB) tumor cell lines; assay type: functional; details: Homo sapiens
Tumor Cell line [25] = test: in vitro antitumor activity against NCI 's human tumor cell lines; assay type: functional; details: read-out: Average log GI50 (converted); in short: as §3
MDA-MB-435 [26] = test: in vitro antitumor activity against MAD-MB-435NCI 's human tumor cell lines; assay type: functional
PC-3 [27] = test: in vitro antitumor activity against PC-3 tumor cell lines; assay type: functional; details: Homo sapiens
U-251 [28] = test: in vitro antitumor activity against U-251 tumor cell lines; assay type: functional; details: Homo sapiens
NCI-H460 [29] = test: in vitro antitumor activity against NCI-H460 tumor cell lines; assay type: functional; details: Homo sapiens
SF-295 [30] = test: in vitro antitumor activity against SF-295 tumor cell lines; assay type: functional; details: Homo sapiens
CAKI-1 [31] = test: in vitro antitumor activity against CAKI-1 tumor cell lines; assay type: functional; details: Homo sapiens
OVCAR-3 [32] = test: in vitro antitumor activity against OVCAR-3 tumor cell lines; assay type: functional; details: Homo sapiens
[33] = tested on: Panel CNS (Carcinoma cell lines); test: log molar concentration required to cause total growth inhibition of CNS cancer cell lines; assay type: functional; details: Homo sapiens, read-out: Log TGI (converted); in short: as §1
leukaemia cell line = test: as §2; assay type: functional; details: Homo sapiens, read-out: Log TGI (converted); in short: as §1
Melanoma tumor cell line [34] = test: log molar concentration required to cause total growth inhibition of melanomicell lines; assay type: functional; details: Homo sapiens, read-out: Log TGI (converted); in short: as §1

Structure (SMILES)	GI50 (CAKI-1 [1])	IC50 (Tubulin)	TGI [2]	GI50 (NCI-H460 [3])	GI50 (HCT-116 [5])	GI50 (SF-295 [6])	TGI [7]	GI50 (SK-MEL-5 [8])	TGI [9]	TGI (NSCLC)	GI50 (PC-3 [10])	GI50 (U-251 [11])	GI50 (OVCAR-3 [12])	GI50 (HL-60 [13])	inhibition (Tubulin (Bos taurus))	TGI [15]	TGI (Tumor Cell line [16])	GI50 (MDA-MB-435 [17])	GI50 (Tumor Cell line [18])	GI50 (MDA-N [19])	further results
Cc1ccnc2nc(-c3cccc(Cl)c3)cc(O)c12	33.1 nM	1000 nM	27500 nM	38.9 nM	15.8 nM	40.7 nM	69200 nM	41.7 nM	813 nM	100000 nM	15.5 nM	52.5 nM	31.6 nM	< 10 nM	32%	12000 nM	25700 nM	< 10 nM	158 nM	11.8 nM	TGI (Melanoma tumor cell line [4]): 70800 nM; TGI (Leukemic tumor cell line): 100000 nM; TGI [14]: 18200 nM; TGI [20]: 2340 nM
Cc1cccc(-c2cc(O)c3cccnc3n2)c1		3300 nM																			GI50 (SK-MEL-5 [21]): 25.7 nM; GI50 (HCT-116 [22]): 22.4 nM; GI50 (MDA-N [23]): < 10 nM; GI50 (HL-60 [24]): 19.1 nM; GI50 (Tumor Cell line [25]): 95.5 nM; GI50 (MDA-MB-435 [26]): < 10 nM; GI50 (PC-3 [27]): 42.7 nM; GI50 (U-251 [28]): 44.7 nM; GI50 (NCI-H460 [29]): 25.7 nM; GI50 (SF-295 [30]): 37.1 nM; GI50 (CAKI-1 [31]): 37.1 nM; GI50 (OVCAR-3 [32]): 41.7 nM
Cc1ccc2c(=O)cc(-c3cccc(F)c3)[nH]c2n1	45.7 nM	530 nM	10200 nM	33.1 nM	28.2 nM	28.8 nM	64600 nM	22.4 nM	575 nM	5750 nM	34.7 nM	38 nM	19.5 nM	22.4 nM	41%	550 nM	4680 nM	12.3 nM	42.7 nM	14.4 nM	TGI (Melanoma tumor cell line [4]): 24000 nM; TGI [33]: 2240 nM; TGI (Leukemic tumor cell line): 2750 nM; TGI [20]: 1580 nM
Cc1cnc2[nH]c(-c3cccc(Cl)c3)cc(=O)c2c1	42.7 nM	720 nM	15800 nM	50.1 nM	30.2 nM	25.1 nM	87100 nM	70.8 nM	12900 nM	44700 nM	> 100000 nM	69.2 nM	22.4 nM	30.9 nM	33%	9550 nM	30900 nM	< 10 nM	269 nM	> 100000 nM	TGI [33]: 1910 nM; TGI (leukaemia cell line): 72400 nM; TGI (Melanoma tumor cell line [34]): 47900 nM; TGI [20]: > 100000 nM
Cc1cnc2[nH]c(-c3cccc(F)c3)cc(=O)c2c1	28.2 nM	630 nM	26900 nM	38.9 nM	24 nM	27.5 nM	55000 nM	28.2 nM	537 nM	16200 nM	34.7 nM	40.7 nM	13.5 nM	20.4 nM	43%	324 nM	5130 nM	< 10 nM	50.1 nM	11.8 nM	TGI (Melanoma tumor cell line [4]): 32400 nM; TGI (Leukemic tumor cell line): 2690 nM; TGI [14]: 3090 nM; TGI [20]: 692 nM
Cc1cc(C)c2c(O)cc(-c3cccc(Cl)c3)nc2n1	204 nM	770 nM	30200 nM	224 nM	170 nM	47.9 nM	58900 nM	117 nM	1230 nM	> 100000 nM	27.5 nM	295 nM	170 nM	74.1 nM	22%	28800 nM	26300 nM	13.2 nM	347 nM	19.1 nM	TGI (Melanoma tumor cell line [4]): 72400 nM; TGI [33]: 5010 nM; TGI (Leukemic tumor cell line): 81300 nM; TGI [20]: 3090 nM
Cc1ccc2c(O)cc(-c3cccc(Cl)c3)nc2n1	41.7 nM	890 nM	10500 nM	41.7 nM	25.7 nM	22.9 nM	> 100000 nM	31.6 nM	3800 nM	24500 nM	> 100000 nM	64.6 nM	< 10 nM	28.8 nM	38%	3090 nM	21400 nM	< 10 nM	170 nM	> 100000 nM	TGI (Melanoma tumor cell line [4]): 69200 nM; TGI [33]: 1950 nM; TGI (Leukemic tumor cell line): > 100000 nM; TGI [20]: > 100000 nM
Cc1cc(C)c2c(O)cc(-c3cccc(F)c3)nc2n1	35.5 nM	740 nM	5500 nM	53.7 nM	< 10 nM	33.1 nM	49000 nM	37.1 nM	1000 nM	2510 nM	61.7 nM	64.6 nM	18.2 nM	37.1 nM	29%	1170 nM	5620 nM	< 10 nM	85.1 nM	12.9 nM	TGI (Melanoma tumor cell line [4]): 13800 nM; TGI [33]: 9770 nM; TGI (Leukemic tumor cell line): 2450 nM; TGI [20]: 49000 nM
